# Source: ChEMBL document CHEMBL1128437, “Derivatives of 17-phenyl-18,19,20-trinorprostaglandin F2 alpha isopropyl ester: potential antiglaucoma agents” (J Med Chem, 1995)
# How the values were obtained:
# Felis catus [1] = organism: Felis catus; assay: Concentration giving half-maximal contraction of the cat iris sphincter muscle was determined in vitro; format: functional; settings: Felis catus, Sphincter muscle
# Summary of the method: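 Compounds were tested as hydrolysed free acids on isolated cat iris sphincter in organ baths. Bath solution was bicarbonate physiological saline with glucose plus indomethacin 2.8 × 10⁻⁶ M, atropine 10⁻⁷ M and propranolol 10⁻⁶ M. Resting tension was 150 mg, with at least 30 min equilibration. Cumulative dosing was at 5–10 min intervals. Isometric contraction was normalised to each tissue's maximum, averaged over four preparations, and fitted with a Hill equation for EC50.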
# Felis catus [2] = organism: Felis catus; assay: The mean ocular irritation in the treated eyes. An arbitrary scale of from 0 to 3 was used, 0 indicates absence of irritation and 3 complete closure of the lids. The effect was tested in cats at a dose of 1.0 (ug/eye); format: functional
# Summary of the method: (§1)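 Ocular irritation was scored in the treated eye of trained female cats, 2–3 kg. Drug was given as one topical 20 µL drop in 0.9% NaCl with 0.5% polysorbate 80. The contralateral eye got vehicle only.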
# Felis catus [3] = organism: Felis catus; assay: The maximal difference in Intraocular Pressure (IOP) between treated and control eyes. The effect was tested in cats at a dose of 1.0 (ug/eye); format: functional
# Summary of the method: (§2)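 Domestic female cats, 2–3 kg, trained for IOP measurement. One eye received a topical drop (20 µL) of drug in 0.9% NaCl with 0.5% polysorbate 80; the other eye received vehicle. IOP was read by pneumatonometer under oxibuprocain local anaesthesia before dosing and at 1, 3, 6 and 23 h. The maximal treated-minus-control difference was taken. Area between curves is the treated-eye AUC minus control-eye AUC, per animal.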
# Monkey [4] = assay: The maximal difference in Intraocular Pressure (IOP) measured in treated and control eyes. The effect was tested in monkey at a dose of 3.0 (ug/eye); format: functional, Cercopithecidae
# Summary of the method: (§3)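 Cynomolgus monkeys trained for IOP measurement were sedated with ketamine (2–3 mg/kg) for transport and seated in restraint chairs under oxibuprocain local anaesthesia. One eye received a 10 µL drop of drug in 0.9% NaCl/0.5% polysorbate 80; the fellow eye received vehicle. IOP was read by pneumatonometer calibrated for monkey eyes before dosing and at 1, 2, 4 and 6 h. Matched-pair t test, n = 6.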
# Monkey [5] = assay: The mean area between curves for Intraocular Pressure (IOP) measured in treated and control eyes. The effect was tested in monkey at a dose of 1.0 (ug/eye); format: functional, Cercopithecidae; summary of the method: as §3
# Oryctolagus cuniculus [6] = organism: Oryctolagus cuniculus; assay: The maximal difference in conjunctival hyperemia between treated and control eyes. The effect was tested in rabbit at a dose of 0.5 (ug/eye)
# Felis catus [7] = organism: Felis catus; assay: The mean area between curves for pupil diameter between treated and control eyes. The effect was tested in cats at a dose of 1.0 (ug/eye); format: functional
# Summary of the method: (§4)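 Trained female cats, 2–3 kg, were dosed unilaterally with one 20 µL topical drop of drug in 0.9% NaCl/0.5% polysorbate 80, with vehicle in the contralateral eye. Horizontal pupil diameter was measured with a millimetre ruler under constant 10 lux illumination before dosing and at 1, 3, 6 and 23 h. Reported as maximal treated–control difference or as area between curves, per animal.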
# Felis catus [8] = organism: Felis catus; assay: The maximal difference in […] pupil diameter between treated and control eyes. The effect was tested in cats at a dose of 1.0 (ug/eye); format: functional; summary of the method: as §4
# Oryctolagus cuniculus [9] = organism: Oryctolagus cuniculus; assay: The mean area between curves for conjunctival hyperemia between treated and control eyes. The effect was tested in rabbit at a dose of 0.5 (ug/eye)
# Monkey [10] = assay: The maximal difference in Intraocular Pressure (IOP) measured in treated and control eyes. The effect was tested in monkey at a dose of 1.0 (ug/eye); format: functional, Cercopithecidae; summary of the method: as §3
# Felis catus [11] = organism: Felis catus; assay: The mean area between curves for Intraocular Pressure (IOP) measured in treated and control eyes. The effect was tested in cats at a dose of 1.0 (ug/eye); format: functional; summary of the method: as §2
# Monkey [12] = assay: The mean area between curves for Intraocular Pressure (IOP) measured in treated and control eyes. The effect was tested in monkey at a dose of 3.0 (ug/eye); format: functional, Cercopithecidae; summary of the method: as §3
# Monkey [13] = assay: The mean area between curves for Intraocular Pressure (IOP) measured in treated and control eyes. The effect was tested in monkey at a dose of 10.0 (ug/eye); format: functional, Cercopithecidae; summary of the method: as §3
# Monkey [14] = assay: The maximal difference in Intraocular Pressure (IOP) measured in treated and control eyes. The effect was tested in monkey at a dose of 10.0 (ug/eye); format: functional, Cercopithecidae; summary of the method: as §3
# Oryctolagus cuniculus [15] = organism: Oryctolagus cuniculus; assay: The mean area between curves for conjunctival hyperemia between treated and control eyes. The effect was tested in rabbit at a dose of 0.1 (ug/eye)
# Felis catus [16] = organism: Felis catus; assay: The mean ocular irritation in the treated eyes. An arbitrary scale of from 0 to 3 was used, 0 indicates absence of irritation and 3 complete closure of the lids. The effect was tested in cats at a dose of 3.0 (ug/eye); format: functional; summary of the method: as §1
# Oryctolagus cuniculus [17] = organism: Oryctolagus cuniculus; assay: The maximal difference in conjunctival hyperemia between treated and control eyes. The effect was tested in rabbit at a dose of 0.1 (ug/eye)
# Felis catus [18] = organism: Felis catus; assay: The mean area between curves for pupil diameter between treated and control eyes. The effect was tested in cats at a dose of 3.0 (ug/eye); format: functional; summary of the method: as §4
# Felis catus [19] = organism: Felis catus; assay: The maximal difference in […] pupil diameter between treated and control eyes. The effect was tested in cats at a dose of 3.0 (ug/eye); format: functional; summary of the method: as §4
# Felis catus [20] = organism: Felis catus; assay: The mean area between curves for Intraocular Pressure (IOP) measured in treated and control eyes. The effect was tested in cats at a dose of 3.0 (ug/eye); format: functional; summary of the method: as §2
# Felis catus [21] = organism: Felis catus; assay: The maximal difference in Intraocular Pressure (IOP) between treated and control eyes. The effect was tested in cats at a dose of 3.0 (ug/eye); format: functional; summary of the method: as §2
# Felis catus [22] = organism: Felis catus; assay: The mean area between curves for Intraocular Pressure (IOP) measured in treated and control eyes. The effect was tested in cats at a dose of 10.0 (ug/eye); format: functional; summary of the method: as §2
# Felis catus [23] = organism: Felis catus; assay: The maximal difference in Intraocular Pressure (IOP) between treated and control eyes. The effect was tested in cats at a dose of 10.0 (ug/eye); format: functional; summary of the method: as §2
# Felis catus [24] = organism: Felis catus; assay: The mean ocular irritation in the treated eyes. An arbitrary scale of from 0 to 3 was used, 0 indicates absence of irritation and 3 complete closure of the lids. The effect was tested in cats at a dose of 10.0 (ug/eye); format: functional; summary of the method: as §1
# Felis catus [25] = organism: Felis catus; assay: The mean area between curves for pupil diameter between treated and control eyes. The effect was tested in cats at a dose of 10.0 (ug/eye); format: functional; summary of the method: as §4
# Felis catus [26] = organism: Felis catus; assay: The maximal difference in […] pupil diameter between treated and control eyes. The effect was tested in cats at a dose of 10.0 (ug/eye); format: functional; summary of the method: as §4
EC50 (Felis catus [1]) [µM],SMILES,Irritation (Felis catus [2]) [arbitrary units],Imax (Felis catus [3]) [mmHg],Imax (Monkey [4]) [mmHg],Hmax (Oryctolagus cuniculus [6]),P ABC (Felis catus [7]),Pmax (Felis catus [8]) [mm],H ABC (Oryctolagus cuniculus [9]),I ABC (Felis catus [11]),I ABC (Monkey [12]),Irritation (Felis catus [16]) [arbitrary units],P ABC (Felis catus [18]),Pmax (Felis catus [19]) [mm],I ABC (Felis catus [20]),Imax (Felis catus [21]) [mmHg],other results
0.00071,O=C(O)CCC/C=C\C[C@@H]1[C@@H](/C=C/C(O)CCc2ccccc2)[C@H](O)C[C@@H]1O (stereo partly drawn),–,–,–,–,–,–,–,–,–,–,–,–,–,–,–
0.04,Cc1ccc(CCC(O)/C=C/[C@@H]2[C@@H](C/C=C\CCCC(=O)O)[C@@H](O)C[C@H]2O)cc1 (stereo partly drawn),–,–,–,–,–,–,–,–,–,–,–,–,–,–,–
–,CC(C)OC(=O)CCC/C=C\C[C@@H]1[C@@H](/C=C/[C@@H](O)CCc2ccccc2)[C@H](O)C[C@@H]1O,0,2.7,-2.9,<1.5,-126,< 9.7,<-4,<36.9,-5.9,–,–,–,–,–,I ABC (Monkey [5]): <-5.8; Imax (Monkey [10]): <-3.3 mmHg
0.035,O=C(O)CCC/C=C\C[C@@H]1[C@@H](/C=C/[C@@H](O)CCc2ccc(Br)cc2)[C@H](O)C[C@@H]1O,–,–,–,–,–,–,–,–,–,–,–,–,–,–,–
–,CC(C)OC(=O)CCC/C=C\C[C@@H]1[C@@H](/C=C/[C@@H](O)CCc2ccc(-c3ccccc3)cc2)[C@H](O)C[C@@H]1O,0.8,-1,<0.8,<0.4,<-18.3,< -1.5,1.2,-10,3,1.6,<-4.9,-0.8,<-99.3,<-6,I ABC (Monkey [13]): <6.1; Imax (Monkey [14]): <1.4 mmHg; H ABC (Oryctolagus cuniculus [15]): 0.2; Hmax (Oryctolagus cuniculus [17]): 0.2
–,Cc1ccc(CC[C@H](O)/C=C/[C@@H]2[C@@H](C/C=C\CCCC(=O)OC(C)C)[C@@H](O)C[C@H]2O)cc1,0.2,-1,<-1.6,<1.5,<-46,< -3.5,4.4,-4.3,-3.8,0,<-73,< -6,-28,-1.3,I ABC (Monkey [13]): -3.5; Imax (Monkey [14]): -1.5 mmHg
–,Cc1cccc(CC[C@H](O)/C=C/[C@@H]2[C@@H](C/C=C\CCCC(=O)OC(C)C)[C@@H](O)C[C@H]2O)c1,0.3,-1,<-0.6,<1.6,<-85,< -6.8,<4.9,-17,-0.1,0.1,<-122,< -8.3,8,1.2,I ABC (Felis catus [22]): 14.1; I ABC (Monkey [5]): -3.6; Imax (Felis catus [23]): 2.3 mmHg; Irritation (Felis catus [24]): 0 arbitrary units; Imax (Monkey [10]): <-2.5 mmHg; P ABC (Felis catus [25]): <-149; Pmax (Felis catus [26]): < -8.8 mm
–,CC(C)OC(=O)CCC/C=C\C[C@@H]1[C@@H](/C=C/[C@@H](O)CCc2ccc(Br)cc2)[C@H](O)C[C@@H]1O,0,0.3,–,<0.5,-18.1,< -1.5,1.2,3.4,–,–,–,–,–,–,H ABC (Oryctolagus cuniculus [15]): <2.2; I ABC (Felis catus [22]): <-25; Hmax (Oryctolagus cuniculus [17]): <1.1; Imax (Felis catus [23]): <-3 mmHg; Irritation (Felis catus [24]): 0.3 arbitrary units; P ABC (Felis catus [25]): -80; Pmax (Felis catus [26]): < -6 mm
